Results as given in ChEMBL document CHEMBL3351727, “New praziquantel derivatives containing NO-donor furoxans and related furazans as active agents against Schistosoma mansoni” (Eur J Med Chem, 2014).
The source made the active and inactive calls. No cut-off for these calls is given here.

Key:
[1] = target: T1, Thioredoxin glutathione reductase (Schistosoma mansoni, UniProt Q962Y6); experiment: Inhibition of Schistosoma mansoni recombinant thioredoxin glutathione reductase assessed as 5-thio-2nitrobezoic acid formation after 3 mins
T1 sequence (Q962Y6 whole entry): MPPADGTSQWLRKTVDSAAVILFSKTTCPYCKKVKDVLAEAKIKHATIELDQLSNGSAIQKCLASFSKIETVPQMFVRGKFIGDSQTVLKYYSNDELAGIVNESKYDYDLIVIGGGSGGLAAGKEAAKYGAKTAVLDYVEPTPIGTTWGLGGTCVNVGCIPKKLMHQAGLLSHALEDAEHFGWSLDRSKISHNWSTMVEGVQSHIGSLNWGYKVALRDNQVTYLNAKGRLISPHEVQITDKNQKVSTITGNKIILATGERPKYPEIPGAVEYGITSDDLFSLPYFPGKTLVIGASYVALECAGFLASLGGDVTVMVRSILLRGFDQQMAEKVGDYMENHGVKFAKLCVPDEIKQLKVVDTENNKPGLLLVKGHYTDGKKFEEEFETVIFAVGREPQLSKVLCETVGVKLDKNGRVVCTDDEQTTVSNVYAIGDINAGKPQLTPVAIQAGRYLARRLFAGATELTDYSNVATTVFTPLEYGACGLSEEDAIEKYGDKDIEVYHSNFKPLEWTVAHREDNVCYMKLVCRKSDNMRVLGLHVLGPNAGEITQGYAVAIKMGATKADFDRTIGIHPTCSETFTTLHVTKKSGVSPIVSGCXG

[2] = system: Schistosoma mansoni; experiment: Antiparasitic activity against Schistosoma mansoni cercariae infected in female Swiss-Webster mouse assessed as worm contraction at 50 uM after 24 to 48 hrs by stereomicroscopy; format: functional, organism-based
How it was run: (§1)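 Adult worms were washed in RPMI 1640 with 25 mM HEPES, penicillin, streptomycin and 10% FBS, then held 15–20 per well overnight at 37°C in 5% CO₂. Medium was renewed the next day. Compounds from 10 mM DMSO stocks were added at 10 or 50 μM, with equal DMSO volumes in all wells and DMSO-only negative controls. After compound removal, morphology and mobility were followed over days.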

[3] = system: Schistosoma mansoni; experiment: Antiparasitic activity against Schistosoma mansoni cercariae infected in female Swiss-Webster mouse assessed as worm contraction at 10 uM after 24 to 48 hrs by stereomicroscopy; format: functional, organism-based; how it was run: as §1
[4] = system: Schistosoma mansoni; experiment: Antiparasitic activity against Schistosoma mansoni infected in female Swiss-Webster mouse assessed as worm killing at 50 uM after 144 hrs by stereomicroscopy
[5] = system: Schistosoma mansoni; experiment: Antiparasitic activity against Schistosoma mansoni infected in female Swiss-Webster mouse assessed as worm killing at 10 uM after 144 hrs by stereomicroscopy
[6] = system: Schistosoma mansoni; experiment: Antiparasitic activity against Schistosoma mansoni infected in female Swiss-Webster mouse assessed as worm killing at 50 uM after 48 hrs by stereomicroscopy; format: functional
How it was run: (§2)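 Adult S. mansoni worms were washed in complete RPMI 1640 with 25 mM HEPES, penicillin, streptomycin and 10% FBS. They were held 15–20 per well overnight at 37°C in 5% CO₂, then moved to fresh medium. Compounds from 10 mM DMSO stocks were added to final 10 or 50 μM. Controls received an equal volume of DMSO, and worm death was scored.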

[7] = system: Schistosoma mansoni; experiment: Antiparasitic activity against Schistosoma mansoni infected in female Swiss-Webster mouse assessed as worm killing at 10 uM after 48 hrs by stereomicroscopy; format: functional; how it was run: as §2
[8] = Induction of NO release in pH 7.4 buffer solution at 5:1 excess of L-cysteine after 1 hr incubation by Griess assay; format: physicochemical; details: pH 7.4, 1 h
How it was run: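 Compound was incubated 1 hr at 37 °C in pH 7.4 buffer with a 5:1 molar excess of L-cysteine. Nitrite was measured by Griess reaction and reported as % NO₂⁻ (mol/mol) ± SE.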

[9] = system: Schistosoma mansoni; experiment: Antiparasitic activity against Schistosoma mansoni infected in female Swiss-Webster mouse assessed as worm killing at 50 uM after 24 hrs by stereomicroscopy; format: functional, organism-based; how it was run: as §1
[10] = system: Schistosoma mansoni; experiment: Antiparasitic activity against Schistosoma mansoni infected in female Swiss-Webster mouse assessed as worm killing at 10 uM after 96 hrs by stereomicroscopy; format: functional, organism-based; how it was run: as §1
[11] = system: Schistosoma mansoni; experiment: Antiparasitic activity against Schistosoma mansoni cercariae infected in female Swiss-Webster mouse assessed as male worm contraction at 50 uM after 24 to 48 hrs by stereomicroscopy; format: functional, organism-based; how it was run: as §1
[12] = system: Schistosoma mansoni; experiment: Antiparasitic activity against Schistosoma mansoni infected in female Swiss-Webster mouse assessed as worm killing at 50 uM after 72 hrs by stereomicroscopy; format: functional, organism-based; how it was run: as §1
[13] = system: Schistosoma mansoni; experiment: Antiparasitic activity against Schistosoma mansoni cercariae infected in female Swiss-Webster mouse assessed as female worm contraction at 10 uM after 24 to 48 hrs by stereomicroscopy; format: functional, organism-based; how it was run: as §1

O=C(C1CCCCC1)N1CC(=O)N2CCc3ccccc3C2C1 (racemic) [PRAZIQUANTEL]
IC50 [1]: Not Active | Activity [2]: Active | Activity [3]: Active | Activity [4]: 40% | Activity [5]: 15%

NC(=O)c1c(COc2ccc3c(c2)C2CN(C(=O)C4CCCCC4)CC(=O)N2CC3)no[n+]1[O-] (stereo not given)
IC50 ([1]; read-out: IC50): 83 nM | Activity [2]: inactive | Activity [3]: inactive | Activity [6]: inactive | Activity [7]: inactive | Activity [8]: 1.1%

N#Cc1nonc1COc1ccc2c(c1)C1CN(C(=O)C3CCCCC3)CC(=O)N1CC2 (stereo not given)
IC50 ([1]; read-out: IC50): > 50000 nM | Activity [2]: Active | Activity [3]: inactive | Activity [6]: inactive | Activity [7]: inactive

N#Cc1c(-c2ccccc2)no[n+]1[O-] [FUROXAN]
Activity [2]: inactive | Activity [3]: inactive | Activity [9]: Active | Activity [10]: Active

O=C(C1CCCCC1)N1CC(=O)N2CCc3ccc(OCCCOc4nonc4S(=O)(=O)c4ccccc4)cc3C2C1 (stereo not given)
IC50 ([1]; read-out: IC50): > 50000 nM | Activity [2]: Active | Activity [3]: Active | Activity [6]: inactive | Activity [7]: inactive

COC(=O)c1nonc1C(=O)N1CC(=O)N2CCc3ccccc3C2C1 (stereo not given)
IC50 ([1]; read-out: IC50): > 50000 nM | Activity [2]: Active | Activity [3]: Active | Activity [4]: 18% | Activity [5]: 15%

O=C(C1CCCCC1)N1CC(=O)N2CCc3ccc(OCCCOc4no[n+]([O-])c4S(=O)(=O)c4ccccc4)cc3C2C1 (stereo not given)
IC50 ([1]; read-out: IC50): 8500 nM | Activity [3]: inactive | Activity [7]: Active | Activity [8]: 15.7% | Activity [9]: Active | Activity [11]: Active

N#Cc1nonc1C(=O)N1CC(=O)N2CCc3ccccc3C2C1 (stereo not given)
IC50 ([1]; read-out: IC50): > 50000 nM | Activity [2]: Active | Activity [3]: Active | Activity [4]: 25% | Activity [5]: 20%

NC(=O)c1nonc1COc1ccc2c(c1)C1CN(C(=O)C3CCCCC3)CC(=O)N1CC2 (stereo not given)
IC50 ([1]; read-out: IC50): > 50000 nM | Activity [2]: inactive | Activity [3]: inactive | Activity [6]: inactive | Activity [7]: inactive

NC(=O)c1nonc1C(=O)N1CC(=O)N2CCc3ccccc3C2C1 (stereo not given)
IC50 ([1]; read-out: IC50): > 50000 nM | Activity [2]: Active | Activity [3]: Active | Activity [4]: 23% | Activity [5]: 23%

COC(=O)c1c(C(=O)N2CC(=O)N3CCc4ccccc4C3C2)no[n+]1[O-] (stereo not given)
IC50 ([1]; read-out: IC50): 148 nM | Activity [2]: Active | Activity [3]: Active | Activity [8]: < 1% | Activity [4]: 50% | Activity [5]: 23%

N#Cc1c(COc2ccc3c(c2)C2CN(C(=O)C4CCCCC4)CC(=O)N2CC3)no[n+]1[O-] (stereo not given)
IC50 ([1]; read-out: IC50): 350 nM | Activity [2]: Active | Activity [3]: inactive | Activity [7]: inactive | Activity [8]: 33.8% | Activity [9]: Active

N#Cc1c(C(=O)N2CC(=O)N3CCc4ccccc4C3C2)no[n+]1[O-] (stereo not given)
IC50 ([1]; read-out: IC50): 316 nM | Activity [2]: Active | Activity [8]: 56.2% | Activity [12]: Active | Activity [13]: Active | Activity [5]: 30%

NC(=O)c1c(C(=O)N2CC(=O)N3CCc4ccccc4C3C2)no[n+]1[O-] (stereo not given)
IC50 ([1]; read-out: IC50): 10 nM | Activity [2]: Active | Activity [3]: Active | Activity [8]: 1.8% | Activity [4]: 80% | Activity [5]: 30%
